From ChEMBL document CHEMBL2177013, “Synthesis and biological evaluation of tylophorine-derived dibenzoquinolines as orally active agents: exploration of the role of tylophorine e ring on biological activity” (J Med Chem, 2012)
Active and inactive are the calls of the source. The rule behind the calls is not given here.

What was measured:
[1] = system: RAW264.7; assay: Reduction in LPS/INFgamma-induced COX2 protein expression in mouse RAW264.7 cells incubated for 20 hrs by Western blotting; type: functional, cell-based
Summary of the method: (§1)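 LPS/IFNγ-stimulated RAW264.7 cells treated with compound for 20 h. iNOS, COX-2 and GAPDH detected by Western blot; representative of at least three independent experiments.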

[2] = system: NCI-H460; assay: Growth inhibition of human NCI-H460 cells; type: functional
Summary of the method: (§2)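 Cells seeded per well: NUGC-3 4500, HONE-1 6000, MCF-7 6500, NCI-H460 2500, HepG2 10000, A549 5000; A549 grown in RPMI 1640 with 2 g/L NaHCO₃, 2 mM L-glutamine and 10% FBS. GI₅₀ = concentration giving 50% growth inhibition, mean of at least three experiments each in duplicate. Paclitaxel served as positive control.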

[3] = Growth inhibition of human HONE1 cells; type: functional; summary of the method: as §2
[4] = system: A549; assay: Growth inhibition of human A549 cells; type: functional; summary of the method: as §2
[5] = system: NCI-H460; assay: Down regulation of cyclin A2 expression in human NCI-H460 cells incubated for 24 hrs by Western blotting; type: functional, cell-based
[6] = Cytotoxicity against mouse RAW264.7 cells; type: cell-based
Summary of the method: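 RAW264.7 cells stimulated with LPS/IFNγ and compound-treated in parallel with the NO assay; CC50 taken as concentration giving 50% inhibition of cell growth. Mean of at least three experiments, each in duplicate.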

[7] = system: MCF7; assay: Induction of c-Jun protein accumulation in human MCF7 cells incubated for 24 hrs by Western blotting; type: functional, cell-based
[8] = system: MCF7; assay: Growth inhibition of human MCF7 cells; type: functional; summary of the method: as §2
[9] = system: NCI-H460; assay: Induction of c-Jun protein accumulation in human NCI-H460 cells incubated for 24 hrs by Western blotting; type: functional, cell-based
[10] = system: NUGC-3; assay: Growth inhibition of human NUGC3 cells; type: functional; summary of the method: as §2
[11] = system: MCF7; assay: Down regulation of cyclin A2 expression in human MCF7 cells incubated for 24 hrs by Western blotting; type: functional, cell-based
[12] = system: Transmissible gastroenteritis virus; assay: Antiviral activity against Transmissible gastroenteritis virus infected in ST cells assessed as reduction in N-protein expression pre-treated before virus infection measured 16 hrs post virus infection by Western blotting; type: functional, organism-based
Summary of the method: (§3)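 ST cells pretreated with compound, then infected with TGEV. Western blot for nucleocapsid (N) protein, caspase 3 (cleavage of procaspase 3) and GAPDH at 16 hpi. Representative of at least three independent experiments.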

[13] = system: RAW264.7; assay: Antiinflammatory activity in mouse RAW264.7 cells assessed as inhibition of LPS-induced nitric oxide production incubated for 18 hrs by nitrate/nitrite assay; type: functional, cell-based; settings: RAW264.7, 18 h
Summary of the method: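 RAW264.7 seeded 65000 cells/well, cultured 24 h, then medium replaced with complete medium containing IFNγ (20 ng/mL)/LPS (5 μg/mL) plus compound at various concentrations for 18 h; nitric oxide measured by Nitrate/Nitrite kit. EC50 as mean of at least three experiments, each in duplicate.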

[14] = system: Transmissible gastroenteritis virus; assay: Antiviral activity against Transmissible gastroenteritis virus infected in ST cells pre-treated 2 hrs before virus infection measured 6 hrs post virus infection by immunofluorescent assay; type: functional, organism-based; settings: Alphacoronavirus 1, ST
Summary of the method: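 ST cells, with or without 2 h compound pretreatment (10 concentrations), infected with TGEV at MOI 10. Immunofluorescence with anti-spike and anti-nucleocapsid antibodies at 6 hpi. EC50 from dose–response curves, mean of at least three experiments, each in duplicate.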

[15] = system: A549; assay: Down regulation of cyclin A2 expression in human A549 cells incubated for 24 hrs by Western blotting; type: functional, cell-based
[16] = system: Transmissible gastroenteritis virus; assay: Antiviral activity against Transmissible gastroenteritis virus infected in ST cells assessed as reduction in caspase-3 activation pre-treated before virus infection measured 16 hrs post virus infection by Western blotting; type: functional, organism-based; summary of the method: as §3
[17] = system: HepG2; assay: Growth inhibition of human HepG2 cells; type: functional; summary of the method: as §2
[18] = system: A549; assay: Induction of c-Jun protein accumulation in human A549 cells incubated for 24 hrs by Western blotting; type: functional, cell-based
[19] = system: RAW264.7; assay: Reduction in LPS/INFgamma-induced iNOS protein expression in mouse RAW264.7 cells incubated for 20 hrs by Western blotting; type: functional, cell-based; summary of the method: as §1

SMILES: COc1cc2c3c(c4cc(OC)c(OC)cc4c2cc1OC)CN(C(C)C)CC3
- Activity [1]: Active
- GI50 [2]: 290 nM
- GI50 [3]: 940 nM
- GI50 [4]: 380 nM
- Activity [5]: Active
- CC50 [6]: > 4000 nM
- Activity [7]: Active
- GI50 [8]: 340 nM
- Activity [9]: Active
- GI50 [10]: 320 nM
- Activity [11]: Active
- Activity [12]: Active
- EC50 [13]: 860 nM
- EC50 [14]: 600 nM
- Activity [15]: Active
- Activity [16]: Active
- GI50 [17]: 670 nM
- Activity [18]: Active
- Activity [19]: Active

SMILES: CCCN1Cc2c(c3cc(OC)c(OC)c(OC)c3c3cc(OC)c(OC)cc23)C(O)C1 (stereo unspecified)
- GI50 [2]: 590 nM
- GI50 [3]: 820 nM
- GI50 [4]: 820 nM
- GI50 [8]: 590 nM
- GI50 [10]: 490 nM
- EC50 [14]: 660 nM
- GI50 [17]: 830 nM

SMILES: CCCN1CCc2c(c3cc(OC)c(OC)cc3c3cc(OC)ccc23)C1
- GI50 [2]: 260 nM
- GI50 [3]: 770 nM
- GI50 [4]: 470 nM
- GI50 [8]: 420 nM
- GI50 [10]: 430 nM
- EC50 [14]: 680 nM
- GI50 [17]: 480 nM

SMILES: COc1cc2c3c(c4cc(OC)c(OC)cc4c2cc1OC)CN(C1C=CCCC1)CC3 (stereo unspecified)
- GI50 [2]: 2300 nM
- GI50 [3]: 2530 nM
- GI50 [4]: 1920 nM
- GI50 [8]: 2210 nM
- GI50 [10]: 1880 nM
- EC50 [14]: 2990 nM
- GI50 [17]: 3640 nM

SMILES: CCCN1CCc2c(c3cc(OC)c(OC)cc3c3c(OC)c(OC)c(OC)cc23)C1
- GI50 [2]: 490 nM
- GI50 [3]: 960 nM
- GI50 [4]: 790 nM
- GI50 [8]: 620 nM
- GI50 [10]: 540 nM
- EC50 [14]: 770 nM
- GI50 [17]: 860 nM

SMILES: CCCN1Cc2c(c3ccc(OC)cc3c3cc(OC)c(OC)cc23)C(O)C1 (stereo unspecified)
- GI50 [2]: 50 nM
- GI50 [3]: 140 nM
- GI50 [4]: 50 nM
- GI50 [8]: 110 nM
- GI50 [10]: 110 nM
- EC50 [14]: 120 nM
- GI50 [17]: 110 nM

SMILES: COc1cc2c3c(c4cc(OC)c(OC)cc4c2cc1OC)CN(CCC1OCCO1)CC3
- GI50 [2]: 4150 nM
- GI50 [3]: 6130 nM
- GI50 [4]: 4820 nM
- GI50 [8]: 4600 nM
- GI50 [10]: 4950 nM
- EC50 [14]: 31900 nM
- GI50 [17]: 6490 nM
